# From ChEMBL document CHEMBL3272327, “Hypocholesterolemic activity of 1,3-bis(substituted phenoxy)-2-propanones” (J Med Chem, 1976)
# Tests used:
# Rattus norvegicus [1] = assay: Hypocholesterolemic activity in Sprague-Dawley rat assessed as serum cholesterol level at 10 mg/kg/day, po administered via intubation measured on day 16 by Liebermann-Burchard reaction (reference value: 100%); type: functional
# Rattus norvegicus [2] = assay: Hypocholesterolemic activity in Sprague-Dawley rat assessed as serum cholesterol level at 10 mg/kg/day, po administered via intubation measured on day 4 by Liebermann-Burchard reaction (reference value: 100%); type: functional
# Rattus norvegicus [3] = assay: Hypocholesterolemic activity in Sprague-Dawley rat assessed as serum cholesterol level at 10 mg/kg/day, po administered via intubation measured on day 10 by Liebermann-Burchard reaction (reference value: 100%); type: functional
# Rattus norvegicus [4] = assay: Effect on kidney weight in rat at 10 mg/kg/day administered for 16 days measured 24 hrs after last drug dosage relative to total body weight (reference value: 0.96 +/- 0.08%); type: ADME, organism-based; conditions: in vivo
# Rattus norvegicus [5] = assay: Uterotrophic activity in ovariectomized Sprague-Dawley rat assessed as uterine weight administered for 3 days (reference value: 100 +/- 27%); type: organism-based, Uterus; conditions: in vivo, 72 h
# [6] = Toxicity in ip dosed CF1 mouse assessed as animal death; type: organism-based; conditions: in vivo
# How it was run: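 Male CF1 mice given active propanones ip over 10 mg to 6 g/kg where solubility allowed; deaths recorded to estimate LD50.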
# Rattus norvegicus [7] = assay: Effect on epididymis and vas deferens weight in rat at 10 mg/kg/day administered for 16 days measured 24 hrs after last drug dosage relative to total body weight (reference value: 0.24 +/- 0.07%); type: ADME, organism-based; conditions: in vivo
# Rattus norvegicus [8] = assay: Effect on liver weight in rat at 10 mg/kg/day administered for 16 days measured 24 hrs after last drug dosage relative to total body weight (reference value: 4.54 +/- 0.29%); type: ADME, organism-based; conditions: in vivo
# Rattus norvegicus [9] = assay: Effect on testes weight in rat at 10 mg/kg/day administered for 16 days measured 24 hrs after last drug dosage relative to total body weight (reference value: 1.10 +/- 0.17%); type: ADME, organism-based, Testis; conditions: in vivo
# Rattus norvegicus [10] = assay: Effect on vesicular gland weight in rat at 10 mg/kg/day administered for 16 days measured 24 hrs after last drug dosage relative to total body weight (reference value: 0.11 +/- 0.04%); type: ADME, organism-based; conditions: in vivo
# [11] = Solubility of the compound in 1% CMC; type: physicochemical
# Rattus norvegicus [12] = assay: Effect on heart weight in rat at 10 mg/kg/day administered for 16 days measured 24 hrs after last drug dosage relative to total body weight (reference value: 0.43 +/- 0.10%); type: ADME, organism-based; conditions: in vivo
# Mus musculus [13] = assay: Antifertility activity in CF1 mouse assessed as proportion of fetus per litter at 50 mg/kg/day, ip (reference value: 100 +/- 25%); type: ADME, organism-based; parameters: route intraperitoneal; conditions: in vivo
# Rattus norvegicus [14] = assay: Effect on glycogen content in rat liver at 10 mg/kg/day administered for 16 days (reference value: 100 +/- 24%); type: ADME, organism-based; conditions: in vivo, 384 h
# Rattus norvegicus [15] = assay: Effect on lipid content in rat liver at 10 mg/kg/day administered for 16 days (reference value: 100 +/- 16%); type: ADME, organism-based; conditions: in vivo, 384 h
# Rattus norvegicus [16] = assay: Hypocholesterolemic activity in rat assessed as serum triglyceride level at 10 mg/kg/day administered for 8 days (reference value: 100 +/- 15%); type: functional
# How it was run: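 Male Sprague-Dawley rats dosed orally at 10 mg/kg/day in 1% CMC. Serum triglycerides were measured with a stat pack kit after 8 days of dosing. Expressed as percent of vehicle control, N = 8; Student's t test.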
# Mus musculus [17] = assay: Antifertility activity in CF1 mouse assessed as proportion of reabsorption litter at 50 mg/kg/day, ip (reference value: 100 +/- 25%); type: ADME, organism-based; parameters: route intraperitoneal; conditions: in vivo
# Rattus norvegicus [18] = assay: Effect on DNA content in rat liver at 10 mg/kg/day administered for 16 days (reference value: 100 +/- 25%); type: ADME, organism-based; conditions: in vivo, 384 h
# Rattus norvegicus [19] = assay: Effect on protein content in rat liver at 10 mg/kg/day administered for 16 days (reference value: 100 +/- 6%); type: ADME, organism-based; conditions: in vivo, 384 h
# Mus musculus [20] = assay: Antifertility activity in CF1 mouse assessed as proportion of pregnant animals at 50 mg/kg/day, ip (reference value: 100%); type: ADME, organism-based; parameters: route intraperitoneal; conditions: in vivo
# Rattus norvegicus [21] = assay: Effect on RNA content in rat liver at 10 mg/kg/day administered for 16 days (reference value: 100 +/- 8%); type: ADME, organism-based; conditions: in vivo, 384 h
# Mus musculus [22] = species: Mus musculus; assay: Antifertility activity in CF1 mouse assessed as proportion of reabsorption litter at 10 ug (reference value: 100 +/- 25%); type: ADME, organism-based; conditions: in vivo
# Mus musculus [23] = species: Mus musculus; assay: Antifertility activity in CF1 mouse assessed as proportion of fetus per litter at 10 ug (reference value: 100 +/- 25%); type: ADME, organism-based; conditions: in vivo
# Mus musculus [24] = species: Mus musculus; assay: Antifertility activity in CF1 mouse assessed as proportion of pregnant animals at 10 ug (reference value: 100%); type: ADME, organism-based; conditions: in vivo
SMILES,Activity (Rattus norvegicus [1]) [%],Activity (Rattus norvegicus [2]) [%],Activity (Rattus norvegicus [3]) [%],further results
O=C(COc1ccccc1)COc1ccccc1,90,104,87,–
COc1ccccc1OCC(=O)COc1ccccc1OC,79,102,83,–
O=C(COc1ccc(I)cc1)COc1ccc(I)cc1,93,100,103,–
O=C(COCc1ccc(Cl)cc1)COCc1ccc(Cl)cc1,92,106,88,–
CC(=O)C(O)(Cc1ccccc1)Cc1ccccc1,84,88,77,–
Cc1ccc(OCC(=O)C(O)(Cc2ccccc2)Cc2ccccc2)cc1,70,80,72,–
Cc1ccc(CCC(=O)CCc2ccc(C)cc2)cc1,96,91,86,–
O=C(CS(=O)(=O)c1ccc(Cl)cc1)CS(=O)(=O)c1ccc(Cl)cc1,91,82,86,–
CCCCCCCCCCCCCCCCOCC(=O)COCCCCCCCCCCCCCCCC,91,88,89,–
CCC(=O)c1ccc(OCC(=O)CCl)cc1,90,79,89,–
Cc1cc(OCC(=O)COc2cc(C)c(Cl)c(C)c2)cc(C)c1Cl,61,78,70,Activity (Rattus norvegicus [4]): 1.02%; Activity (Rattus norvegicus [5]): 83%; LD50 [6]: > 6000 mg/kg; Activity (Rattus norvegicus [7]): 0.27%; Activity (Rattus norvegicus [8]): 4.66%; Activity (Rattus norvegicus [9]): 0.91%; Activity (Rattus norvegicus [10]): 0.1%; solubility [11]: Insoluble
O=C(COc1ccc(F)cc1)COc1ccc(F)cc1,82,88,87,–
O=C(COc1ccc(Br)cc1)COc1ccc(Br)cc1,85,74,85,–
Cc1ccc(OCC(=O)COc2ccc(Cl)cc2)cc1,75,108,84,–
COc1ccc(OCC(=O)COc2ccc(Cl)cc2)cc1,84,102,88,–
Cc1cccc(OCC(=O)COc2cccc(C)c2)c1,97,115,119,–
CCc1ccc(OCC(=O)COc2ccc(CC)cc2)cc1,64,70,60,Activity (Rattus norvegicus [4]): 0.87%; Activity (Rattus norvegicus [5]): 62%; LD50 [6]: > 3000 mg/kg; Activity (Rattus norvegicus [7]): 0.27%; Activity (Rattus norvegicus [8]): 4.28%; Activity (Rattus norvegicus [9]): 1.14%; Activity (Rattus norvegicus [10]): 0.15%; solubility [11]: Insoluble

SMILES,Activity (Rattus norvegicus [1]) [%],Activity (Rattus norvegicus [2]) [%],Activity (Rattus norvegicus [3]) [%],further results
COc1ccc(OCC(=O)COc2ccc(OC)cc2)cc1,60,76,51,Activity (Rattus norvegicus [4]): 1.04%; Activity (Rattus norvegicus [5]): 70%; LD50 [6]: 6000 mg/kg; Activity (Rattus norvegicus [7]): 0.22%; Activity (Rattus norvegicus [8]): 4.73%; Activity (Rattus norvegicus [9]): 1.22%; Activity (Rattus norvegicus [10]): 0.11%; Activity (Rattus norvegicus [12]): 0.54%
CCOc1ccc(OCC(=O)COc2ccc(OCC)cc2)cc1,85,77,96,–
CCCc1ccc(OCC(=O)COc2ccc(CCC)cc2)cc1,78,94,88,–
CC(C)(C)c1ccc(OCC(=O)COc2ccc(C(C)(C)C)cc2)cc1,83,87,95,–
O=C(CSc1ccc(Cl)cc1)CSc1ccc(Cl)cc1,66,70,73,Activity (Rattus norvegicus [4]): 0.94%; Activity (Rattus norvegicus [5]): 86%; LD50 [6]: > 3000 mg/kg; Activity (Rattus norvegicus [7]): 0.25%; Activity (Rattus norvegicus [8]): 4.53%; Activity (Rattus norvegicus [9]): 1.13%; Activity (Rattus norvegicus [10]): 0.12%; solubility [11]: Insoluble
Cc1cc(Cl)c(OCC(=O)COc2cc(C)c(C)cc2Cl)cc1C,58,79,65,Activity (Rattus norvegicus [4]): 1.06%; Activity (Rattus norvegicus [5]): 56%; LD50 [6]: > 2000 mg/kg; Activity (Rattus norvegicus [7]): 0.27%; Activity (Rattus norvegicus [8]): 4.8%; Activity (Rattus norvegicus [9]): 1.24%; Activity (Rattus norvegicus [10]): 0.16%; solubility [11]: Insoluble; Activity (Rattus norvegicus [12]): 0.52%
O=C(CSc1ccccc1)CSc1ccccc1,79,96,101,–
O=C(COc1cc(Cl)c(Cl)cc1Cl)COc1cc(Cl)c(Cl)cc1Cl,97,94,82,–
O=C(COc1ccc(Cl)cc1)COc1ccc(Cl)cc1,62,81,64,Activity (Rattus norvegicus [4]): 0.86%; Activity (Rattus norvegicus [5]): 48%; Activity (Mus musculus [13]): 84%; Activity (Rattus norvegicus [14]): 105%; LD50 [6]: > 2000 mg/kg; Activity (Rattus norvegicus [15]): 101%; Activity (Rattus norvegicus [7]): 0.26%; Activity (Rattus norvegicus [16]): 108%; Activity (Mus musculus [17]): 30%; Activity (Rattus norvegicus [18]): 78%; Activity (Rattus norvegicus [8]): 4.51%; Activity (Rattus norvegicus [9]): 1.23%; Activity (Rattus norvegicus [10]): 0.14%; Activity (Rattus norvegicus [19]): 91%; solubility [11]: Insoluble; Activity (Mus musculus [20]): 100%; Activity (Rattus norvegicus [21]): 99%; Activity (Rattus norvegicus [12]): 0.39%
O=C(COc1cccc(Cl)c1)COc1cccc(Cl)c1,84,97,91,–
O=C(COc1ccccc1Cl)COc1ccccc1Cl,70,69,69,Activity (Rattus norvegicus [4]): 1.02%; Activity (Rattus norvegicus [7]): 0.27%; Activity (Rattus norvegicus [8]): 4.66%; Activity (Rattus norvegicus [9]): 1.21%; Activity (Rattus norvegicus [10]): 0.23%
Cc1ccccc1OCC(=O)COc1ccccc1C,90,90,92,–
CC(Cc1ccccc1)C(=O)C(C)Cc1ccccc1 (centres undefined),–,–,–,Activity (Mus musculus [13]): 0%; Activity (Mus musculus [17]): 0%; Activity (Mus musculus [20]): 0%
Cc1ccc(/C=C/C(=O)/C=C/c2ccc(C)cc2)cc1,96,94,83,–
CCOC(=O)C(C)(C)Oc1ccc(Cl)cc1 [CLOFIBRATE],106,111,98,–
CC/C(=C(/CC)c1ccc(O)cc1)c1ccc(O)cc1 [DIETHYLSTILBESTROL],–,–,–,Activity (Mus musculus [22]): 0%; Activity (Mus musculus [23]): 0%; Activity (Mus musculus [24]): 0%
C#C[C@]1(O)CC[C@H]2[C@@H]3CCc4cc(O)ccc4[C@H]3CC[C@@]21C [ETHINYL ESTRADIOL],–,–,–,Activity (Rattus norvegicus [5]): 231%
